Test results as given in ChEMBL document CHEMBL1138325, “Design, synthesis, in vitro, and in vivo characterization of phenylpiperazines and pyridinylpiperazines as potent and selective antagonists of the melanocortin-4 receptor” (J Med Chem, 2007).
Activity calls are given as the source filed them. No cut-off for these calls is given here.

Columns and labels:
Cytochrome P450 3A4 = Cytochrome P450 3A4 (Homo sapiens, UniProt P08684); test: Inhibition of CYP3A4; type: ADME
[1] = Clearance in monkey at 5 mg/kg, iv; type: ADME, organism-based, Macaca mulatta; set-up: dose 5 mg/kg, route intravenous; conditions: rhesus monkey, in vivo
[2] = Clearance in CD1 mouse at 5 mg/kg, iv; type: ADME, organism-based; set-up: dose 5 mg/kg, route intravenous; conditions: in vivo
Summary of the method: (§1)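 CD-1 mice, three animals, dosed i.v. at 5 mg/kg and by oral gavage at 10 mg/kg. Plasma CL, Vd, t1/2, Cmax, Tmax, oral AUC and F% were derived. Brain concentrations and brain/plasma ratios at 1 and 4 h were taken from the i.v. dosing.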

[3] = Tmax in CD1 mouse at 10 mg/kg, ip; type: ADME, organism-based; set-up: dose 10 mg/kg, route intraperitoneal; conditions: in vivo
[4] = Half life in Sprague-Dawley rat at 5 mg/kg, iv and 10 mg/kg, po; type: ADME, organism-based; conditions: in vivo
[5] = Bioavailability in CD1 mouse at 10 mg/kg, po; type: ADME, organism-based; conditions: in vivo; summary of the method: as §1
[6] = Drug level in CD1 mouse brain at 5 mg/kg, iv after 4 hrs; type: ADME, organism-based; set-up: dose 5 mg/kg, route intravenous; conditions: read-out: Drug uptake; summary of the method: as §1
[7] = AUC in monkey at 10 mg/kg, po; type: ADME, organism-based, Macaca mulatta; set-up: dose 10 mg/kg, route oral; conditions: rhesus monkey, plasma
Mus musculus [8] = test: Increase in food intake in Lewis lung carcinoma bearing C57BL/6J mouse at 9 mg/kg, ip bid after 4 days; type: functional, organism-based; set-up: dose 9 mg/kg
Summary of the method: (§2)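 Male C57BL/6J mice inoculated with Lewis lung carcinoma cells. From day 11 after inoculation, mice were dosed i.p. twice daily at 3 or 9 mg/kg for 4 days and compared with vehicle-treated tumor-bearing controls. Food intake and body weight were recorded; lean body mass was measured by DEXA.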

[9] = Half life in CD1 mouse at 5 mg/kg, iv; type: ADME, organism-based; set-up: dose 5 mg/kg, route intravenous; conditions: in vivo; summary of the method: as §1
Mus musculus [10] = test: Increase in lean body mass in Lewis lung carcinoma bearing C57BL/6J mouse at 3 mg/kg, ip bid after 4 days; type: functional; conditions: route intraperitoneal; summary of the method: as §2
[11] = Tmax in Sprague-Dawley rat at 5 mg/kg, iv and 10 mg/kg, po; type: ADME, organism-based; conditions: in vivo
Summary of the method: (§3)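 Sprague–Dawley rats, three animals per route; i.v. dose 5 mg/kg and oral 10 mg/kg. Brain concentrations and brain/plasma ratios taken from the oral dosing at 1 and 4 h post-dose.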

Mus musculus [12] = test: Increase in body weight in Lewis lung carcinoma bearing C57BL/6J mouse at 9 mg/kg, ip bid after 4 days; type: functional, organism-based; set-up: dose 9 mg/kg; summary of the method: as §2
Melanocortin receptor 4 = Melanocortin receptor 4 (Homo sapiens, UniProt P32245); test: Antagonist activity at human MC4R expressed in HEK293 cells assessed as inhibition of alpha-MSH-stimulated cAMP production; type: functional, cell-based
Melanocortin receptor 4, sequence (P32245 whole entry): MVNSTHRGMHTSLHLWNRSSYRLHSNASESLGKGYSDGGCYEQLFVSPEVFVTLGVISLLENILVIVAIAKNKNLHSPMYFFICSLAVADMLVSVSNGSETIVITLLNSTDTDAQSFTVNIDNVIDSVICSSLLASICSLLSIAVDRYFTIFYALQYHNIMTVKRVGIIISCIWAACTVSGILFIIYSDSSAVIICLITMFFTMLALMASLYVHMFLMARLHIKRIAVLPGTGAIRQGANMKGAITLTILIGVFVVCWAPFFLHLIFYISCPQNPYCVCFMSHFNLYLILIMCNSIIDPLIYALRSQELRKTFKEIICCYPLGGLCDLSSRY

[13] = Clearance in Sprague-Dawley rat at 5 mg/kg, iv and 10 mg/kg, po; type: ADME, organism-based; conditions: in vivo
[14] = Bioavailability in monkey at 10 mg/kg, po; type: ADME, organism-based, Macaca mulatta; conditions: rhesus monkey, in vivo
[15] = Volume of distribution in Sprague-Dawley rat at 5 mg/kg, iv and 10 mg/kg, po; type: ADME, organism-based; conditions: in vivo; summary of the method: as §3
[16] = Bioavailability in dog at 10 mg/kg, po; type: ADME, organism-based, Canis lupus familiaris; conditions: in vivo
[17] = Volume of distribution in CD1 mouse at 5 mg/kg, iv; type: ADME, organism-based; set-up: dose 5 mg/kg, route intravenous; conditions: in vivo
Summary of the method: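 CD-1 mice, three animals per route; single i.v. dose at 5 mg/kg and oral gavage at 10 mg/kg. Plasma PK parameters derived; brain concentrations and brain/plasma ratios taken from the i.v. dosing at 1 and 4 h.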

[18] = AUC in dog at 10 mg/kg, po; type: ADME, organism-based, Canis lupus familiaris; set-up: dose 10 mg/kg, route oral; conditions: plasma
Cytochrome P450 2C19 = Cytochrome P450 2C19 (Homo sapiens, UniProt P33261); test: Inhibition of CYP2C19; type: ADME
Cytochrome P450 2C19, sequence (P33261 whole entry): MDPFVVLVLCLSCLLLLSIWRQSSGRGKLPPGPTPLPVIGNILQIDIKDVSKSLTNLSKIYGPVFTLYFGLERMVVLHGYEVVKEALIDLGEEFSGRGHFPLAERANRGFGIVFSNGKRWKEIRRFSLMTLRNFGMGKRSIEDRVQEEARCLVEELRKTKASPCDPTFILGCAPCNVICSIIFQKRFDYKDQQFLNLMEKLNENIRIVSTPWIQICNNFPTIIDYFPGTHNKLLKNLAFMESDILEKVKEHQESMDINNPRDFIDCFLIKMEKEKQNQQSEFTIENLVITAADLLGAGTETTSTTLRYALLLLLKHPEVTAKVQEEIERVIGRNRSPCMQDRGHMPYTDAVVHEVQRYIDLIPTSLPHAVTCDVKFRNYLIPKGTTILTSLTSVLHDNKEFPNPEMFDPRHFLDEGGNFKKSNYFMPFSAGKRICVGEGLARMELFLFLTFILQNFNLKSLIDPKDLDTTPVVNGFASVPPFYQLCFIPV

Cytochrome P450 3A4, sequence (P08684 whole entry): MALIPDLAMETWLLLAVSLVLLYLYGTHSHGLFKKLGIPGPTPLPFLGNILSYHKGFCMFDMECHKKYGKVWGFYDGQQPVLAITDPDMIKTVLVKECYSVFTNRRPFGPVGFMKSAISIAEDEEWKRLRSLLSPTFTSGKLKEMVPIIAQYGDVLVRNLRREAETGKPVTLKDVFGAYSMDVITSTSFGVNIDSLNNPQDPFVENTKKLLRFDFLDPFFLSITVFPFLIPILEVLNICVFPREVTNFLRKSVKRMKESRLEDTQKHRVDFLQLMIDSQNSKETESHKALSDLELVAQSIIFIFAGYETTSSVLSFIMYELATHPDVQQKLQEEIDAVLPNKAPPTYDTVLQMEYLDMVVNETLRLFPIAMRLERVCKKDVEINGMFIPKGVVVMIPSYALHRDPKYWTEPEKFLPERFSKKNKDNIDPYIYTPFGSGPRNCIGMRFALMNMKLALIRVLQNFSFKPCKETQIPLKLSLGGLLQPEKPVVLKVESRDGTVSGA

IC50 (Cytochrome P450 3A4): > 10 µM
clearance [1]: 24.3 mL/min/kg
clearance [2]: 36 mL/min/kg
Tmax [3]: 0.3 h
half-life [4]: 2.2 h
bioavailability [5]: 23%
concentration at 4 h [6]: 177 ng/g
AUC [7]: 1070 ng·h/mL
half-life [9]: 3.5 h
Tmax [11]: 6 h
IC50 (Melanocortin receptor 4): 0.93 µM
clearance [13]: 13 mL/min/kg
bioavailability [14]: 13.1%
Vd [15]: 2.5 L/kg
bioavailability [16]: 29.4%
Vd [17]: 11 L/kg
AUC [18]: 1480 ng·h/mL
IC50 (Cytochrome P450 2C19): > 10 µM
Compound: CC(C)C[C@H](NC(=O)CCN(C)C)c1cc(Cl)ccc1N1CCN(C(=O)[C@H](C)Cc2ccc(Cl)cc2)CC1
Activity (Mus musculus [8]): Active
Activity (Mus musculus [10]): 7%
Activity (Mus musculus [12]): Active
